A selection: hits, their analogues and other compounds. The true share with any hit is near 2.5%.
SENP1 inh: human SENP1 catalytic domain inhibitors, primary screen, biochemical, FRET, uHTS; AID 624204, 2012; inhibition, % at 10 µM; Sentrin-specific protease 1 (Homo sapiens), Q9P0U3; recombinant SENP1 catalytic domain, CyPet-SUMO1-YPet FRET cleavage; 0.21% of 360,000 active;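 active = inhibition at least 30% at 10 µM, raw YFP signal under a set limit, fluorescence ratio 0.5 to 1.5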
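system = hSENP1 catalytic domain, recombinant | reagent = SFCypet-SUMO1-SFYpet substrate at 25 nM | doses = one dose per compound, 10 µM, 0.5% DMSO | incubation = enzyme reaction for 50 min at room temperature, dark | measured by = FRET, CFP and YFP emission | controls = no-enzyme low, enzyme-DMSO high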
ABHD5-PLIN5 inh: ABHD5-PLIN5 interaction inhibitors, primary screen, cell lysate, split luciferase complementation, luminescence; Perilipin-5 (Homo sapiens) + 1-acylglycerol-3-phosphate O-acyltransferase ABHD5 (Homo …; Split G. princeps luciferase complementation, 4 h; inhibition, % at 4 µM; AID 602281, 2012; 0.78% of 360,000 active;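 active = inhibition above the mean inhibition across every tested compound plus 3 SD, cut at about 22% in these data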
Beta2AR agonist: beta2AR agonists driving receptor internalization, primary screen, cell-based, FAP fluorogen, flow cytometry; Beta-2 adrenergic receptor (Homo sapiens), P07550; Am2.2-beta2AR cells; response, % (test concentration not listed); 0.43% of 340,000 active;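 active = response above a set limit, near 3 SD of response in nonfluorescent compounds, cut at about 42% in these data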
GRK2 inh: compounds blocking aptamer binding on GRK2 – biochemical, human GRK2, bead flow cytometry, HTS, primary screen. Beta-adrenergic receptor kinase 1 (Homo sapiens), P25098. FAM-aptamer displacement from GRK2. inhibition of aptamer binding, % at 10 µM. 0.59% of 330,000 active;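 active = inhibition of aptamer binding above 40%, roughly 3 SD of noise, on plates passing a quality check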;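 note: median bead fluorescence of bound FAM aptamer so fluorescent compounds give negative values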
Target sequence (P25098 whole entry, looked up): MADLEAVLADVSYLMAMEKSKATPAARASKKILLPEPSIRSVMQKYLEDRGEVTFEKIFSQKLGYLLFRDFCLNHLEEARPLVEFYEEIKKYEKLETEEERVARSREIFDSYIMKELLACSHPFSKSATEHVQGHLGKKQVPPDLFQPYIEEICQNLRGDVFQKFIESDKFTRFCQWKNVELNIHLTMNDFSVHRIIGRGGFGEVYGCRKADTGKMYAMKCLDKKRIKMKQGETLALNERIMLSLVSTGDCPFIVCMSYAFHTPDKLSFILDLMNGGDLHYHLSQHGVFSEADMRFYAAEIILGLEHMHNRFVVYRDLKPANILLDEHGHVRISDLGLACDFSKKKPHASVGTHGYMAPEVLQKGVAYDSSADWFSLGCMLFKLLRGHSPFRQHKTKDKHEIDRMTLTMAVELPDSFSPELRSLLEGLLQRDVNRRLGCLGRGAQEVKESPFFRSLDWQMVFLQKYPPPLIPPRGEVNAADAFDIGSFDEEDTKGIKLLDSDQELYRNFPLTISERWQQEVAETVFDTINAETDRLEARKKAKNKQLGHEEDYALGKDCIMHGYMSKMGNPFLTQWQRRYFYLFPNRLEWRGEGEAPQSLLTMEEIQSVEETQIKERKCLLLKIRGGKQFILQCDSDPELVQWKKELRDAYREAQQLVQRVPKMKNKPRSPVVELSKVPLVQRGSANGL
NadD block: inhibitors of S. aureus NadD, primary screen, biochemical, colorimetric, uHTS; AID 602399, 2012; inhibition, % at 20 µM; 0.78% of 360,000 active; Nicotinate-nucleotide adenylyltransferase NadD (Staphylococcus aureus N315); purified NadD enzyme, colorimetric absorbance read-out; in the data active = inhibition above about 26%
NadD inh conf: inhibitors of S. aureus NadD, confirmation, biochemical, colorimetric, single concentration | shares compounds with NadD block | 13% of 2,000 active | purified S. aureus NadD, colorimetric enzyme assay | inhibition, % at 20 µM | AID 624309, 2012; in the data active = inhibition mostly above about 42%, no sharp cut-off; inactive = mostly below about 42%
Large screens that a line does not name were inactive (follow-up assays come after a bar, where shown).

Cc1ccc(CNC(=O)c2ccc(N3CCC4(CC3)CC(c3ccccc3)=NO4)c(NC(=O)c3ccc(Br)cc3)c2)cc1	NadD block 35.6 | NadD inh conf inactive
C/C(=N\NC(=O)c1cccc(N/N=C(\C)c2ccco2)c1)c1ccco1	NadD block 38 (no result: GRK2 inh) | NadD inh conf inactive
CCOC(=O)c1sc2nc3c(SCC(=O)O)cc(C(=O)c4cc(F)ccc4O)cn3c(=O)c2c1C	NadD block 33 | NadD inh conf inactive
CCN(Cc1ccccc1)C(=O)Cn1c(=O)n(CCC(=O)N2CCCCC2)c(=O)c2sccc21	none
CCCn1c(C(C)Nc2nc(-c3cc(Cl)c(N)c(Cl)c3)cs2)nc2cc(Cl)c(N3CCCCC3)cc21 (stereo not drawn)	NadD block 33 | NadD inh conf inactive
Cc1ccc(C(C)(C)C)cc1S(=O)(=O)N1CCC(C(=O)N2CCN(c3ccc(O)cc3)CC2)CC1	NadD block 67 | NadD inh conf inactive
Cc1ccc(CNC(=O)CCC2CCCN(C(=O)CCC(F)(F)F)C2)o1 (stereo not drawn)	none
Cc1nnc(-c2ccco2)c2cn(-c3cccc(Br)c3)nc12	NadD block 37 | NadD inh conf inactive
CCCSC1=N/C(=C\C=C\c2ccco2)C(=O)S1	NadD block 39.9 | NadD inh conf inactive
Cc1ccc2nc(/C(C#N)=C/c3ccc(-c4cccc([N+](=O)[O-])c4)o3)[nH]c2c1	NadD block 32 | NadD inh conf inactive
O=c1/c(=C\c2ccc(O)cc2)sc2n1C(c1ccccc1)C(c1ccccc1)=NN=2 (stereo not drawn)	NadD block 39.1 | NadD inh conf 56.8
CN1CCN(C(=O)C[C@@H]2C[C@H]3c4cc(NC(=O)c5cccnc5)ccc4O[C@H]3[C@H](CO)O2)CC1	none (no result: Beta2AR agonist, GRK2 inh)
CCCCNCCOCCOc1ccc(C)cc1Br	none
COc1cc2c(cc1NC(=O)C(C)N1CCN(S(=O)(=O)c3ccccc3[N+](=O)[O-])CC1)oc1ccccc12 (stereo not drawn)	NadD block 38 | NadD inh conf inactive
CC(C)C[C@H]1CN([C@@H](Cc2ccc(O)cc2)CN2CCC[C@@H]2CN2C(=O)C(=O)NC[C@@H]2Cc2ccccc2)C(=O)C(=O)N1CC1CCCCC1	NadD block 30.7 (no result: GRK2 inh) | NadD inh conf inactive
Cn1cnnc1SCC(=O)Nc1ccc(N2CCCCC2)cc1	none
COc1ccc(C2=NS(=O)(=O)N(C)C(C(=O)N(C)Cc3ccccc3)=C2)cc1OC	none
CC(=O)Nc1cccc(-n2nnc(SCC(N)=O)n2)c1	none
CC(C)Nc1nnc(SCC(=O)Nc2ccc3c(c2)C(=O)c2ccccc2C3=O)s1	none
O=C(C1CCN(S(=O)(=O)c2ccc(Cl)cc2)CC1)N1CCN(c2ccccn2)CC1	none
Cc1cccc(Oc2c(C=O)c3ccccc3n2C)c1	none
O=C(Cc1ccccc1)Nc1ncnc2c1C(c1ccccc1)c1c(ccc3ccccc13)O2 (stereo not drawn)	NadD block 31.6 | NadD inh conf inactive
O=C(Nc1ccc(N2CCCC2)cc1)c1cccc(-c2cc3ccccc3oc2=O)c1	Beta2AR agonist 57, NadD block 57 | NadD inh conf inactive
COc1ccc(NC(=O)c2cccc(N3C(=O)c4ccc(C(=O)Nc5ccc(OC)c(O)c5)cc4C3=O)c2)cc1O	NadD block 44.2 | NadD inh conf inactive
CCOc1ccccc1/C=C/c1onc(C)c1S(=O)(=O)N1CCC(C(=O)NC(C)(C)C)CC1	none
Cc1ccc(NC(=O)COc2ccc(/C=C3/SC(=Nc4ccccc4)N(Cc4cccnc4)C3=O)cc2)cc1	NadD block 40 | NadD inh conf inactive
NC(=O)c1cc2ccccc2oc1=NCc1ccccc1	none
CCOc1ccc2nc(Cl)c(C3CC(c4ccco4)=NN3S(=O)(=O)c3ccccc3)cc2c1 (stereo not drawn)	NadD block 36 | NadD inh conf inactive
O=C(COc1cccc2ccccc12)N/N=C/c1ccc(Sc2nc3ccccc3s2)o1	NadD block 36 | NadD inh conf inactive
COc1ccc(N2C(=O)/C(=C\c3ccco3)N=C2SCC(=O)NC(C)(C)C)cc1Cl	NadD block 31 | NadD inh conf inactive
FC(F)(F)c1nnc(-c2ccccc2)nc1Sc1ccc(Cl)cc1	NadD block 33 | NadD inh conf inactive
CC(C)CN1C(=O)C(=Nc2cccnc2)c2ccccc21	none
COc1ccc(-c2[nH]ncc2CN2CCCCCCC2)c(OC)c1	NadD block 30 | NadD inh conf inactive
O=c1c2ccccc2nc(/C=C/c2c[nH]c3ccccc23)n1-c1ccc([N+](=O)[O-])cc1	NadD block 40.5 | NadD inh conf inactive
COc1ccc(S(=O)(=O)NCc2ccc3c(c2)cc(C)n3C)cc1	none
Cc1ccc(N(CC(=O)NCc2ccc(F)cc2)C(=O)c2snc(C(N)=O)c2N)cc1C	none
COc1ccc(CNC(=O)CSc2nc3ccccc3n2C(C)=O)cc1	none
O=C(c1cc2sccc2n1Cc1ccc(F)cc1)N1CCN(c2nc3ccccc3s2)CC1	NadD block 55 | NadD inh conf inactive
COc1ccc(Cn2c(SCc3ccccc3C)nc3cc(OC)c(OC)cc3c2=N)cc1	NadD block 30 | NadD inh conf inactive
COCCN1C(=O)/C(=C2/C(=O)N(CC(=O)Nc3ccccc3Cl)c3ccccc32)SC1=S	none
NC(CSC1(c2cccc3ccccc23)c2ccccc2-c2ccccc21)C(=O)O (stereo not drawn)	NadD block 42 (no result: GRK2 inh) | NadD inh conf 64
CNc1ccc(Br)cc(C(=O)/C=C/c2ccc(Cl)cc2Cl)c1=O	ABHD5-PLIN5 inh 57, NadD block 62 | NadD inh conf inactive
CCCC1=C(C(=O)OCC)C(c2ccco2)n2ncnc2N1 (stereo not drawn)	none
CC1=C(C(=O)Nc2ccccc2)C(c2ccc(C)o2)n2c(s/c(=C\c3ccco3)c2=O)=N1 (stereo not drawn)	NadD block 34 (no result: GRK2 inh) | NadD inh conf inactive
Cc1ccccc1NC(=O)COC(=O)COc1ccc2ccc(=O)oc2c1	none (no result: Beta2AR agonist, GRK2 inh)
N#Cc1nc(-c2ccc(OCc3ccc(Cl)cc3)cc2)oc1NCCCn1ccnc1	NadD block 30 | NadD inh conf inactive
CC(=O)c1ccc2c(c1)N(Cc1ccc3ccccc3c1)C(=O)C(C)S2 (stereo not drawn)	none (no result: Beta2AR agonist, GRK2 inh)

Assay outcomes deposited in PubChem BioAssay by several laboratories.
